Experimental data taken from PMC5388449 (Journal of electroanalytical chemistry (Lausanne, …, 2016).
Like-named read-outs stand apart in the source and are kept apart here.

What was measured:
Concanavalin A (Con A) = Concanavalin A (Con A) (Canavalia ensiformis, UniProt P02866); experiment: biochemical; assay type: binding, Canavalia ensiformis (Jack Bean); conditions: for ΔRct (Rct after Con A immobilization – Rct before): single-component SAM on gold wire
peanut agglutinin (PNA) = target: T1, peanut agglutinin (PNA) (Arachis hypogaea, UniProt P02872); experiment: EIS negative control: PNA exposed to SAMs of thiolated mannosides on gold wire; assay type: binding; conditions: single-component SAM of Man-C8-SH on gold wire, 0.5 μM PNA
T1 sequence (P02872 24-273): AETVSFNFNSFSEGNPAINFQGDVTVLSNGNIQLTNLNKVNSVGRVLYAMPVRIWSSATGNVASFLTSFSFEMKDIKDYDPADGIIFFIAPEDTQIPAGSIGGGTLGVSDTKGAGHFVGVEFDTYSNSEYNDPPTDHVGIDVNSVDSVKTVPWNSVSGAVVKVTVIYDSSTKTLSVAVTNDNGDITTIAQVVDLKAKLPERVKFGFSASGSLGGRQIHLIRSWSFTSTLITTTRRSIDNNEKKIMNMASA
Procedure, shortened: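 Gold wires cleaned in nitric acid, then 0.5 M NaBH4 for 17 h. SAMs formed from thiolated mannoside, alone or with TEG-SH (1.0 mM total in methanol), 17 h at room temperature. Lectin in 10 mM Tris pH 7.4 with 0.1 M NaCl, 1 mM CaCl2, 1 mM MnCl2; 1 h at room temperature, then rinsed. EIS run at 5.0 mm exposed wire in 5 mM 1:1 ferri/ferrocyanide in 10 mM Tris pH 7.4, 100 kHz–1 Hz, 0.22 V vs Ag/AgCl. Rct obtained by Randles-circuit fit of Nyquist plots.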

Con A [1] = conditions: SPR, cited from earlier work
Con A [2] = conditions: QCM, cited from earlier work
Con A [3] = conditions: ITC, in solution; cited from earlier work
Con A [4] = conditions: ITC, depending on ligand density on nanoparticles surface; cited from earlier work

| Molecule | Kd (Concanavalin A (Con A)) | Hill coefficient (Concanavalin A (Con A)) | LOD (Concanavalin A (Con A)) | also measured |
| --- | --- | --- | --- | --- |
| OC[C@H]1O[C@H](OCCCCCCCCS)[C@@H](O)[C@@H](O)[C@@H]1O [A, 8-mercaptooctyl α-D-mannopyranoside] | 0.07 ± 0.019 µM |  |  | ΔRct (Concanavalin A (Con A); mixed SAM 1:4 Man-C8-SH/TEG-SH on gold wire, 0.5 μM Con A, 1 h): 495 ± 15 Ω; ΔRct (Rct after Con A immobilization – Rct before) (Concanavalin A (Con A); 0.5 μM Con A, 1 h): 299 ± 51 Ω; increase in Rct value (peanut agglutinin (PNA)): negligible increase |
| OC[C@H]1O[C@H](O[C@@H]2[C@H](O)[C@@H](OCCCCCCCCS)O[C@H](CO)[C@H]2O)[C@@H](O)[C@@H](O)[C@@H]1O [B, 8-Mercaptooctyl 3-O-(α-D-mannopyranosyl)-α-D-mannopyranoside] | 0.075 ± 0.02 µM |  |  |  |
| OC[C@H]1O[C@H](OC[C@H]2O[C@H](OCCCCCCCCS)[C@@H](O)[C@@H](O)[C@@H]2O)[C@@H](O)[C@@H](O)[C@@H]1O [C, 8-Mercaptooctyl 6-O-(α-D-mannopyranosyl)-α-D-mannopyranoside] | 0.014 ± 0.004 µM | 0.73 ± 0.17 | 6 nM |  |
| OC[C@H]1O[C@H](OC[C@H]2O[C@H](OCCCCCCCCS)[C@@H](O)[C@@H](O[C@H]3O[C@H](CO)[C@@H](O)[C@H](O)[C@@H]3O)[C@@H]2O)[C@@H](O)[C@@H](O)[C@@H]1O [D, 8-Mercaptooctyl 3,6-di-O-(α-D-mannopyranosyl)-α-D-mannopyranoside] | 0.03 ± 0.005 µM | 0.55 ± 0.05 | 13 nM |  |
| OC[C@H]1O[C@H](OC[C@H]2O[C@H](OCCCCCCCCS)[C@@H](O)[C@@H](O)[C@@H]2O[C@H]2O[C@H](CO)[C@@H](O)[C@H](O)[C@@H]2O)[C@@H](O)[C@@H](O)[C@@H]1O [E, 8-Mercaptooctyl 4,6-di-O-(α-D-mannopyranosyl)-α-D-mannopyranoside] | 0.081 ± 0.031 µM | 0.50 ± 0.06 | 11 nM |  |
| OCCOCCOCCS [TEG-SH, 8-mercapto-3,6-dioxaoctanol, reference compound] |  |  |  | ΔRct (Rct after Con A immobilization – Rct before) (Concanavalin A (Con A); 0.5 μM Con A, 1 h): 63 ± 13 Ω |
| OC[C@H]1OC(O)[C@@H](O)[C@@H](O)[C@@H]1O (stereo partly shown) [mannose] |  |  |  | Kd (Con A [1]; mannose functionalized on a gold surface, multivalent interactions): 0.078 µM; Kd (Con A [1]; mannose–Con A interaction): 0.135 to 0.4 µM; Kd (Con A [2]; 1:2 binding of Con A to mannose): 0.071 µM; Kd (Con A [2]; mannose–Con A interaction): 0.25 to 0.4 µM |
| CO[C@H]1O[C@H](CO)[C@@H](O)[C@H](O)[C@@H]1O [methyl α-D-mannopyranoside] |  |  |  | Ka (Con A [3]): 0.82 × 10^4; Kd (Con A [3]): 122 µM |
| dimannose |  |  |  | Kd (Con A [4]): 0.035 to 0.175 µM |
